The text below walks through data of ChEMBL document CHEMBL4342460, “1-(2'-Bromobenzyl)-6,7-dihydroxy-N-methyl-tetrahydroisoquinoline and 1,2-Demethyl-nuciferine as Agonists in Human D2 Dopamine Receptors” (J Nat Prod, 2020).

Active and inactive are the calls of the source. No cut-off for these calls is given here.

One test deals with D(3) dopamine receptor (Homo sapiens, UniProt P35462). The test is described as follows: Displacement of [3H]spiperone from human D3 receptor expressed in CHO-K1 cells by radioligand competitive binding analysis. It is filed as cell-based. On the technique in general: Displacement assays read how much labelled ligand stays bound in the presence of the test substance.
The target of test [1] is T1, D(2) dopamine receptor (Homo sapiens, UniProt P14416). Description: Agonist activity at human D2S receptor expressed in CHOK1 cells assessed as inhibition of forskolin induced cAMP production by measuring Emax for cAMP accumulation at 100 uM preincubated for 10 mins followed by forskolin addition and measured after 5 mins by HTRF assay relative to quinpirole. It is filed as functional, cell-based. The method, boiled down:
(§1)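 CHO-K1 cells stably transfected with human D2S cDNA, kept in 500 μg/mL G418. Cells in stimulation buffer with 500 μM IBMX took compound for 10 min at 37 °C, then forskolin (10 μM) for 5 min. Intracellular cAMP read by HTRF. Efficacy is percent of maximal quinpirole response. Basal cAMP from wells lacking compound, quinpirole and forskolin. n = 3−4 independent experiments in triplicate, mean SEM.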
For orientation: Changes in cAMP serve as a functional read-out for many G protein-coupled receptors.

Test [2] addresses T1, D(2) dopamine receptor. Description: Agonist activity at human D2S receptor expressed in CHOK1 cells assessed as inhibition of forskolin induced cAMP production by measuring Emax for cAMP accumulation at 10 uM preincubated for 10 mins followed by forskolin addition and measured after 5 mins by HTRF assay relative to quinpirole (reference value: 98.8 +/- 0.6%). It is filed as functional, cell-based. The gist of the method: as §1

A short description of test [3]: Displacement of [3H]spiperone from human D4.2 receptor expressed in CHO-K1 cells by radioligand competitive binding analysis. The class given is cell-based. The gist of the method: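 Competition for [3H]-spiperone on membranes from CHO-K1 cells stably expressing human D4.2 receptor, with nonspecific binding set by 25 μM haloperidol. Six concentrations run, from 1 nM to 100 μM or 0.1 nM to 10 μM. Curves fitted to a single-site model, and Ki derived using radioligand concentration and Kd from saturation binding. Clozapine reference. n = 2, mean SEM.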

For a further test, the system named is CHO-K1. The test is described as follows: Displacement of [3H]spiperone from human D4.2 receptor expressed in CHO-K1 cells at 10 uM by radioligand competitive binding analysis relative to control. The class given is cell-based. The gist of the method: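 Membranes from CHO-K1 cells stably expressing human D4.2 receptor. Radioligand [3H]-spiperone. Nonspecific binding defined with 25 μM haloperidol. […] Clozapine served as reference competitor. n = 2, mean SEM.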

Test [4] deals with T1, D(2) dopamine receptor. Description: Antagonist activity at human D2S receptor expressed in CHOK1 cells assessed as suppression of quinpirole-induced inhibition of forskolin induced cAMP production at 10 uM preincubated for 10 mins followed by forskolin addition and measured after 5 mins in presence of 100 nM quinpirole by HTRF assay relative to quinpirole EC50. The class given is functional, cell-based. The gist of the method: (§2)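 CHO-K1 cells stably transfected with human D2S (short isoform) cDNA. Test compound (10 μM) was added at the same time as quinpirole (10 pM to 100 μM). Cells were in stimulation buffer with 500 μM IBMX for 10 min at 37 °C, then 10 μM forskolin for 5 min. cAMP was read by HTRF, with basal wells lacking all additions. n = 3−4 independent experiments, in triplicate.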

Test [5] addresses T1, D(2) dopamine receptor. Description: Agonist activity at human D2S receptor expressed in CHOK1 cells assessed as inhibition of forskolin induced cAMP production at 10 uM preincubated for 10 mins followed by forskolin addition and measured after 5 mins in presence of low concentration of quinpirole by HTRF assay. It is filed as functional, cell-based. The gist of the method:
as §2

In test [6] the target is T1, D(2) dopamine receptor. Description: Displacement of [3H]spiperone from human D2S receptor expressed in CHO-K1 cells by radioligand competitive binding analysis. It is filed as cell-based.
The target of test [7] is T1, D(2) dopamine receptor. The test is described as follows: Agonist activity at human D2S receptor expressed in CHOK1 cells assessed as inhibition of forskolin induced cAMP production preincubated for 10 mins followed by forskolin addition and measured after 5 mins by HTRF assay relative to control. It is filed as functional, cell-based.

T1 sequence (P14416 whole entry): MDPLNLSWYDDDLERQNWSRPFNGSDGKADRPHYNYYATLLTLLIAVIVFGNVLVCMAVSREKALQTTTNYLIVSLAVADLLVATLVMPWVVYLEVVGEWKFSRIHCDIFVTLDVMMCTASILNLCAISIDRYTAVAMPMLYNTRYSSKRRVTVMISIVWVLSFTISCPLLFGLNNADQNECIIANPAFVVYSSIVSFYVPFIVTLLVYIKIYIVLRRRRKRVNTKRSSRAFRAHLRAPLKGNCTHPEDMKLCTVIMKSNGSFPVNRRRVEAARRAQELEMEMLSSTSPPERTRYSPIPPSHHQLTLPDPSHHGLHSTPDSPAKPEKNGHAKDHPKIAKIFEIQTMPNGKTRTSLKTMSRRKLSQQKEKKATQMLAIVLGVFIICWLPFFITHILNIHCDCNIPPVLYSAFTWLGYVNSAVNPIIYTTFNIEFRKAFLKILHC
D(3) dopamine receptor, sequence (P35462 whole entry): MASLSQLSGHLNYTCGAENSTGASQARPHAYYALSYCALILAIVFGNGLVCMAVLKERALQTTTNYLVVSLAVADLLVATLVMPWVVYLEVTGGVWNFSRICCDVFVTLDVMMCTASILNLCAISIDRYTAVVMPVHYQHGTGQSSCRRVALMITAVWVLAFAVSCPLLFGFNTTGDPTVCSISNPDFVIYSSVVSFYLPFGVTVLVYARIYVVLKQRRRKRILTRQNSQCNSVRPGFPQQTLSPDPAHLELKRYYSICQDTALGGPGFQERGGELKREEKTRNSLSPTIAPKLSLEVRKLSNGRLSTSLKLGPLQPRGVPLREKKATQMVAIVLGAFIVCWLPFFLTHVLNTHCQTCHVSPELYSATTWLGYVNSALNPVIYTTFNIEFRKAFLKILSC

As usually defined, the Ki is a measure of affinity in units of concentration, obtained from inhibition or displacement. A low value points to tighter binding. A word on the Emax: it is the greatest response seen or fitted, relative to the assay's reference. One may read the pKi as the Ki on a negative log10 scale, so that one unit is a factor of ten. Higher therefore signals a small Ki. Broadly, the inhibition is the drop in the measured response relative to a control, in per cent. Turning to `CN1CCc2cc(O)c(O)c3c2C1Cc1ccccc1-3` (stereo not drawn), on D(3) dopamine receptor, the Activity result was “Dose-dependent effect” and the affinity corresponds to a Ki of 838 nM. Further, the maximum response (Emax) on D(2) dopamine receptor [1] is 92.7%. Also, the Emax on D(2) dopamine receptor [2] is 50.7%. Further, in test [3], the Activity result is “Dose-dependent effect”, the affinity corresponds to a Ki of 551 nM and the pKi is recorded as 6.26. The inhibition in the test with CHO-K1 is 73%.

Consider `CN1CCN(C2=Nc3cc(Cl)ccc3Nc3ccccc32)CC1` [CLOZAPINE], for which, in [3], the Ki stood at 56.9 nM and the pKi is 7.25. This compound also had an inhibition with CHO-K1 of 96%.

For orientation: EC50 means the concentration that produces a half-maximal response. Take `CN1CCc2cc(O)c(O)cc2C1Cc1ccccc1Br` (stereo not drawn): the Activity result (on D(3) dopamine receptor; in test [3]) was “Dose-dependent effect” throughout. Further, the results for the Ki (on D(3) dopamine receptor; in test [3]; at D(2) dopamine receptor [6]) were 197 nM, 13.8 nM and 286 nM, respectively. Besides, the figures for the Emax at D(2) dopamine receptor [1] and at D(2) dopamine receptor [2] were 48.4% and 31.9%, respectively. Further, at D(2) dopamine receptor [4], the fold change (FC) was determined as 35. In test [3], this compound had a negative-log Ki (pKi) of 7.86. The inhibition in the test with CHO-K1 was 96%. The result on D(2) dopamine receptor [5] was Active. For the same compound, the EC50 at D(2) dopamine receptor [7] amounted to 2950 nM.
